ChEMBL document CHEMBL1212817, “Design and synthesis of C-2 substituted thiazolo and dihydrothiazolo ring-fused 2-pyridones: pilicides with increased antivirulence activity” (J Med Chem, 2010)

Columns and labels:
Escherichia coli = assay: Antibacterial activity against Escherichia coli UTI89 assessed as number of wells with agglutination by hemagglutinination assay; assay type: functional
Method in brief: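 UTI89 grown with pilicide at 250 μM; culture piliation then scored by hemagglutination titer, expressed as number of wells with agglutination (2ⁿ); value is the average of duplicate runs.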

Chaperone protein PapD = biological target: T1, Chaperone protein PapD (Escherichia coli, UniProt P15319); assay: Inhibition of Escherichia coli UTI89 PapD chaperon assessed as inhibition of biofilm formation
T1 sequence (P15319 whole entry): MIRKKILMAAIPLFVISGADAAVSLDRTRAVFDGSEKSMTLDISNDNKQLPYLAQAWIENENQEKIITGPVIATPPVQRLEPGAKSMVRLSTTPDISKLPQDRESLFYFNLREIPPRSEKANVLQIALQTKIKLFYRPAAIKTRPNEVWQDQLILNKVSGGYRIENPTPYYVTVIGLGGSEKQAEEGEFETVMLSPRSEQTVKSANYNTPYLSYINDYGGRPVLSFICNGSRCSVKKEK
Method in brief: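 Pilus-dependent biofilm assay with whole E. coli UTI89 grown on polyvinylchloride in the presence of pilicide; biofilm amount taken as readout of piliation block. IC50 calculated from 16-32 data points at every concentration.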

Row | IC50 (Chaperone protein PapD) | Compound | Activity (Escherichia coli)
1 | – | O=C(O)c1c(-c2ccccc2)sc2c(C3CC3)c(Cc3cccc4ccccc34)cc(=O)n12 | 4.5
2 | Not Active | COc1ccc(-c2sc3c(C4CC4)c(Cc4cccc5ccccc45)cc(=O)n3c2C(=O)O)cc1 | –
3 | Not Active | O=C(c1ccccc1)c1sc2c(C3CC3)c(Cc3cccc4ccccc34)cc(=O)n2c1C(=O)O | –
4 | – | Cc1cccc(-c2sc3c(C4CC4)c(Cc4cccc5ccccc45)cc(=O)n3c2C(=O)O)c1 | 3
5 | Not Active | O=C(O)c1c(-c2ccc3[nH]ccc3c2)sc2c(C3CC3)c(Cc3cccc4ccccc34)cc(=O)n12 | –
6 | – | O=C(O)c1c(-c2ccsc2)sc2c(C3CC3)c(Cc3cccc4ccccc34)cc(=O)n12 | 3.5
7 | – | O=C(O)c1c(Cc2ccccc2)sc2c(C3CC3)c(Cc3cccc4ccccc34)cc(=O)n12 | 3
